Measured values taken from ChEMBL document CHEMBL2331170, “Synthesis and biological evaluation of novel pyranochalcone derivatives as a new class of microtubule stabilizing agents” (Eur J Med Chem, 2013).
The source made the active and inactive calls. The calls are words filed in the database; no cut-off is given here.

Experiments:
Tubulin (Sus scrofa) [1] = molecular target: T1, Tubulin (Sus scrofa) (UniProt P02554+P02550); experiment: Stabilization of purified pig brain tubulin polymerization at 5 uM measured every 30 seconds by spectrophotometry
T1 sequence (P02550 whole entry, looked up): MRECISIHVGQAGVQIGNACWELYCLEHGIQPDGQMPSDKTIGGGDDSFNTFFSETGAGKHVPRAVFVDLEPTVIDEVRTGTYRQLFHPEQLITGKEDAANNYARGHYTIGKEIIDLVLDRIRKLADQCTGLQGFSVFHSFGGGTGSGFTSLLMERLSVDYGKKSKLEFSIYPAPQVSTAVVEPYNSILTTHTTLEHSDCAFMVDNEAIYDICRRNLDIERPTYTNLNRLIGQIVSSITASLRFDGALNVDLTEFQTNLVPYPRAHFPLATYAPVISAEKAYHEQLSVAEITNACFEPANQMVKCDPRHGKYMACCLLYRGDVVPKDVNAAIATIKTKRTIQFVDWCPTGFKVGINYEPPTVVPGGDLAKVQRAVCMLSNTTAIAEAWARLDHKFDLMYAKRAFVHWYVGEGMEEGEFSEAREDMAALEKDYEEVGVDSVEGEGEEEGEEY
T1 sequence (P02554 whole entry, looked up): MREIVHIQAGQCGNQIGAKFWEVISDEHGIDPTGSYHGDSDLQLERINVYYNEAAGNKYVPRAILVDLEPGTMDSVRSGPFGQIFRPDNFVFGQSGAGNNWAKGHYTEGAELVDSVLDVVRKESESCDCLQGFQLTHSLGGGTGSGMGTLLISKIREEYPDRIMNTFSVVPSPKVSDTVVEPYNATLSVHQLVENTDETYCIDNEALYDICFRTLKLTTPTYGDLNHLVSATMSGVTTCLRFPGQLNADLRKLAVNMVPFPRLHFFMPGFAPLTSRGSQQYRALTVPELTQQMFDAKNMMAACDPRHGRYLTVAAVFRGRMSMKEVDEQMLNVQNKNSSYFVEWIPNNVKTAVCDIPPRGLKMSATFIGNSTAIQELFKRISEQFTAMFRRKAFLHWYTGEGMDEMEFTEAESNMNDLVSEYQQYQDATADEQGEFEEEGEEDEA
Outline: (§1)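 It was pre-incubated 5 min with compound (5, 10, 20 μM), Taxol (5, 20 μM) or DMSO. GTP was added to 1 mM final to start assembly, followed as the rise in absorbance at 340 nm at 37 °C.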

HCT-8 = experiment: Cytotoxicity against taxol-resistant human HCT8 cells by MTT assay; type: functional, cell-based
HCT-15 = experiment: Cytotoxicity against human HCT15 cells by MTT assay; type: functional, cell-based
DU-145 = experiment: Cytotoxicity against human DU145 cells by MTT assay; type: functional, cell-based
Bel-7402 = experiment: Cytotoxicity against human Bel7402 cells by MTT assay; type: functional, cell-based
NCI-H358 = experiment: Cytotoxicity against human NCI-H358 cells by MTT assay; type: functional, cell-based
[2] = Cytotoxicity against human SPC-A1 cells by MTT assay; type: functional, cell-based; conditions: SPCA1
HepG2 [3] = experiment: Antitumor activity against human HepG2 cells xenografted in Balb/C mouse assessed as tumor growth inhibition rate at 5 mg/kg administered every 4 days for 3 weeks measured on day 20; type: functional; conditions: read-out: TGI
Outline: (§2)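 HepG2 cells (5 × 10⁶/mouse) in HBSS implanted in the right flank of 5–6-week-old female Balb/C and athymic nude mice, six per group. Dosing began once tumors reached ~100 mm³: three weeks at 2.5, 5 or 10 mg/kg every two days, or Taxol 5 mg/kg every four days; controls got physiological saline. Tumor volume = π/6 × length × width². T/C (%) = treated/control tumor volume × 100. Inhibition = (1 − treated/control tumor weight) × 100.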

A2780 = experiment: Cytotoxicity against taxol-resistant human A2780 cells by MTT assay; type: functional, cell-based
[4] = Cytotoxicity against human MCF7/ADR cells by MTT assay; type: functional, cell-based; conditions: NCI/ADR-RES
[5] = Cytotoxicity against human H460 cells by MTT assay; type: functional, cell-based; conditions: NCI-H460
Tubulin (Sus scrofa) [6] = molecular target: T1, Tubulin (Sus scrofa); experiment: Stabilization of purified pig brain tubulin polymerization at 20 uM measured every 30 seconds by spectrophotometry; outline: as §1
SK-OV-3 = experiment: Cytotoxicity against human SKOV3 cells by MTT assay; type: functional, cell-based
[7] = Cytotoxicity against human ES2 cells by MTT assay; type: functional, cell-based; conditions: ES-2
[8] = Cytotoxicity against mouse C26 cells by MTT assay; type: functional, cell-based
SK-HEP1 = experiment: Cytotoxicity against human SKHEP1 cells by MTT assay; type: functional, cell-based
MCF7 = experiment: Cytotoxicity against human MCF7 cells by MTT assay; type: functional, cell-based
HepG2 [9] = experiment: Antitumor activity against human HepG2 cells xenografted in Balb/C mouse assessed as tumor volume T/C ratio at 5 mg/kg administered every 4 days for 3 weeks measured on day 20 relative to control
PC-3 = experiment: Cytotoxicity against human PC3 cells by MTT assay; type: functional, cell-based
HT-29 = experiment: Cytotoxicity against human HT-29 cells by MTT assay; type: functional, cell-based
Tubulin (Sus scrofa) [10] = molecular target: T1, Tubulin (Sus scrofa); experiment: Induction of purified pig brain tubulin depolymerization at 5 to 20 uM measured every 30 seconds by spectrophotometry; outline: as §1
[11] = Ratio of taxol IC50 to compound IC50 for mouse C26 cells by MTT assay; type: functional
Mus musculus [12] = experiment: Toxicity in human HepG2 cells xenografted Balb/C mouse assessed as behaviour changes at 2.5 to 10 mg/kg administered every 2 days for 3 weeks; type: organism-based; set-up: dose 2.5-10 mg/kg; conditions: in vivo
Outline: (§3)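 Female Balb/C and nude mice (5–6 weeks) carried right-flank HepG2 xenografts (5 × 10⁶ cells). From ~100 mm³ tumor volume they were dosed at 2.5–10 mg/kg every two days for three weeks, six per group, with saline controls. Toxicity signs and mortality were checked daily. Body weight was measured every two days; feeding and behavior were observed.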

HepG2 [13] = experiment: Antitumor activity against human HepG2 cells xenografted in Balb/C mouse assessed as tumor growth inhibition rate compound administered every 2 days for 3 weeks measured on day 20; type: functional, cell-based; outline: as §2
HepG2 [14] = experiment: Antitumor activity against human HepG2 cells xenografted in Balb/C mouse assessed as tumor volume T/C ratio at 10 mg/kg administered every 2 days for 3 weeks measured on day 20 relative to control
Tubulin (Sus scrofa) [15] = molecular target: T1, Tubulin (Sus scrofa); experiment: Stabilization of purified pig brain tubulin polymerization at 10 uM measured every 30 seconds by spectrophotometry; outline: as §1
HepG2 [16] = experiment: Effect on microtubule network in human HepG2 cells assessed as multiple tubulin bundles without chromosomes aligned at the metaphase plate with more dispersion of the chromosomes at 1 uM after 24 hrs by propidium iodide-FITC-based staining method; type: cell-based
Outline: (§4)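 HepG2 cells were treated with 1.0 μM for 24 h. They were washed in PBS, fixed in cold 4% PFA for 10 min and blocked for 1 h in 5% goat serum/0.3% Triton/PBS. Staining used monoclonal anti-α-tubulin overnight at 4 °C, then Alexa Fluor 488 anti-mouse IgG for 30 min at room temperature, with propidium iodide for DNA. Cells were imaged by fluorescence or confocal microscopy.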

HepG2 [17] = experiment: Antitumor activity against human HepG2 cells xenografted in Balb/C mouse assessed as tumor volume T/C ratio at 2.5 mg/kg administered every 2 days for 3 weeks measured on day 20 relative to control
Tubulin (Sus scrofa) [18] = molecular target: T1, Tubulin (Sus scrofa); experiment: Stabilization of purified pig brain tubulin polymerization measured every 30 seconds by spectrophotometry; outline: as §1
HepG2 [19] = experiment: Cell cycle arrest in human HepG2 cells assessed as accumulation at G2/M phase at 1 uM after 24 hrs by flow cytometry (reference value: 17.07 %); type: functional
Tubulin (Homo sapiens) [20] = molecular target: T2, Tubulin (Homo sapiens) (UniProt P68371+Q9H4B7+P0DPH7+P68366+Q13509+Q71U36+P04350+Q3ZCM7+P07437+P68363+Q9BQE3+Q6PEY2+Q13885+Q9BVA1+Q9BUF5); experiment: Increase in polymerized tubulin level in human HepG2 cells at 0.1 to 0.5 uM after 24 hrs by Western blot analysis; type: cell-based
Outline: (§5)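 HepG2 cells were treated at 0.1 or 0.5 μM for 24 h and washed three times in PBS. They were lysed on ice for 30 min in 20 mM Tris-HCl pH 6.8, 1 mM MgCl₂, 2 mM EGTA, 1 mM PMSF, 1 mM orthovanadate, 0.5% NP-40 and protease inhibitor. Tubulin was immunoblotted with α-tubulin antibody and HRP secondary, with chemiluminescent detection.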

K562 = experiment: Cytotoxicity against human K562 cells by MTT assay; type: functional, cell-based
Outline: (§6)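 Log-phase cells were diluted to 40,000–50,000 cells/mL in medium with 10% FBS, 2 mM glutamine and antibiotics (37 °C, 5% CO₂). They were seeded in 96-well plates and treated with a range of doses. MTT was added for 4 h, the formazan was dissolved in DMSO, and absorbance was read at 590 nm.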

HepG2 [21] = experiment: Antitumor activity against human HepG2 cells xenografted in Balb/C mouse assessed as tumor growth inhibition rate at 10 mg/kg administered every 2 days for 3 weeks measured on day 20; type: functional; conditions: read-out: TGI; outline: as §2
Tubulin (Homo sapiens) [22] = molecular target: T2, Tubulin (Homo sapiens); experiment: Decrease in unassembled tubulin level in human HepG2 cells at 0.1 to 0.5 uM after 24 hrs by Western blot analysis; type: cell-based; outline: as §5
HepG2 [23] = experiment: Effect on microtubule network in human HepG2 cells assessed as abnormal mitotic spindles at 1 uM after 24 hrs by propidium iodide-FITC-based staining method; type: cell-based; outline: as §4
HepG2 [24] = experiment: Induction of microtubule polymerization in human HepG2 cells at 1 uM after 24 hrs by propidium iodide-FITC-based staining method
A-375 = experiment: Cytotoxicity against human A375 cells by MTT assay; type: functional, cell-based; outline: as §6
HepG2 [25] = experiment: Cell cycle arrest in human HepG2 cells assessed as accumulation at G2/M phase at 0.2 uM after 24 hrs by flow cytometry (reference value: 17.07 %); type: functional
HepG2 [26] = experiment: Antitumor activity against human HepG2 cells xenografted in Balb/C mouse assessed as tumor growth inhibition rate at 5 mg/kg administered every 2 days for 3 weeks measured on day 20; type: functional; conditions: read-out: TGI; outline: as §2
[27] = Cytotoxicity against human LO2 cells by MTT assay; type: cell-based; conditions: L02; outline: as §6
Mus musculus [28] = experiment: Toxicity in human HepG2 cells xenografted Balb/C mouse assessed as weight loss at 2.5 to 10 mg/kg administered every 2 days for 3 weeks; type: organism-based; set-up: dose 2.5-10 mg/kg; conditions: in vivo; outline: as §3
HepG2 [29] = experiment: Antitumor activity against human HepG2 cells xenografted in Balb/C mouse assessed as tumor volume T/C ratio at 5 mg/kg administered every 2 days for 3 weeks measured on day 20 relative to control
HepG2 [30] = experiment: Cell cycle arrest in human HepG2 cells assessed as accumulation at G2/M phase at after 24 hrs by flow cytometry; type: functional, cell-based
HepG2 [31] = experiment: Cytotoxicity against human HepG2 cells by MTT assay; type: functional, cell-based; outline: as §6
[32] = Cytotoxicity against human A2780S cells by MTT assay; type: functional, cell-based; conditions: A2780
HepG2 [33] = experiment: Antitumor activity against human HepG2 cells xenografted in Balb/C mouse assessed as tumor growth inhibition rate at 2.5 mg/kg administered every 2 days for 3 weeks measured on day 20; type: functional; conditions: read-out: TGI; outline: as §2
Mus musculus [34] = experiment: Toxicity in human HepG2 cells xenografted Balb/C mouse assessed as feeding at 2.5 to 10 mg/kg administered every 2 days for 3 weeks; type: organism-based; set-up: dose 2.5-10 mg/kg; conditions: in vivo; outline: as §3

For CC(=O)O[C@H]1C(=O)[C@@]2(C)[C@H]([C@H](OC(=O)c3ccccc3)[C@]3(O)C[C@H](OC(=O)[C@H](O)[C@@H](NC(=O)c4ccccc4)c4ccccc4)C(C)=C1C3(C)C)[C@]1(OC(C)=O)CO[C@@H]1C[C@@H]2O [PACLITAXEL], the Activity (Tubulin (Sus scrofa) [1]) was 6.3%, the IC50 (HCT-8) was 13.3 µM and the IC50 (HCT-15) was 0.12 µM. For the same compound, the IC50 (DU-145) was 0.03 µM, the IC50 (Bel-7402) was greater than 2 µM and the IC50 (NCI-H358) was 0.01 µM. For the same compound, the IC50 [2] was 5.3 µM, the inhibition in vivo at 5 mg/kg (HepG2 [3]) was 59.1% and the IC50 (A2780) was 8.25 µM. For the same compound, the IC50 [4] was 6.9 µM, the IC50 [5] was 24 µM and the Activity (Tubulin (Sus scrofa) [6]) was 23.8%. The IC50 (SK-OV-3) was 0.1 µM, the IC50 [7] was 0.1 µM and the IC50 [8] was 1.05 µM. It also gave an IC50 (SK-HEP1) of 0.24 µM, an IC50 (MCF7) of 0.66 µM and a T/C at 5 mg/kg (HepG2 [9]) of 32.4%. For the same compound, the IC50 (PC-3) was 0.14 µM and the IC50 (HT-29) was 0.45 µM.
With CCC(=O)Oc1cc(/C=C/C(=O)c2ccc(OC)c3c2OC(C)(C)C=C3)ccc1OC the Activity (Tubulin (Sus scrofa) [10]) was “inactive”, the “Ratio IC50” value [11] was 3 and the Activity (Tubulin (Sus scrofa) [1]) was 10%. For the same compound, the IC50 (HCT-8) was 1.69 µM, the Activity (Mus musculus [12]) was “Non-toxic” and the IC50 (HCT-15) was 0.1 µM. The IC50 (DU-145) was 0.19 µM, the TGI (HepG2 [13]) was “Dose-dependent effect” and the T/C at 10 mg/kg (HepG2 [14]) was 33.9%. For the same compound, the Activity (Tubulin (Sus scrofa) [15]) was 16.3%, the Activity (HepG2 [16]) was “Active” and the T/C at 2.5 mg/kg (HepG2 [17]) was 34.9%. The Activity (Tubulin (Sus scrofa) [18]) was “Dose-dependent effect”, the Activity (HepG2 [19]) was 76.02% and the Activity (Tubulin (Homo sapiens) [20]) was “Active”. For the same compound, the IC50 (K562) was 0.16 µM, the inhibition in vivo at 10 mg/kg (HepG2 [21]) was 69.7% and the IC50 (Bel-7402) was 0.4 µM. The Activity (Tubulin (Homo sapiens) [22]) was “Active”, the IC50 (NCI-H358) was 0.15 µM and the Activity (HepG2 [23]) was “Active”. For the same compound, the Activity (HepG2 [24]) was “Active”, the IC50 (A-375) was 0.24 µM and the IC50 [2] was 22.3 µM. The Activity (HepG2 [25]) was 67.76%, the inhibition in vivo at 5 mg/kg (HepG2 [26]) was 57.6% and the IC50 [27] was greater than 10 µM. The Activity (Mus musculus [28]) was “Non-toxic”, the IC50 (A2780) was 1.33 µM and the IC50 [4] was 0.16 µM. For the same compound, the T/C at 5 mg/kg (HepG2 [29]) was 32.4%, the IC50 [5] was 4.05 µM and the Activity (HepG2 [30]) was “Dose-dependent effect”. It also gave an Activity (Tubulin (Sus scrofa) [6]) of 32%, an IC50 (SK-OV-3) of 0.35 µM and an IC50 [7] of 0.1 µM. For the same compound, the IC50 [8] was 0.31 µM, the IC50 (HepG2 [31]) was 0.09 µM and the IC50 (SK-HEP1) was 0.32 µM. It also gave an IC50 (MCF7) of 0.19 µM, an IC50 [32] of 0.22 µM and an inhibition in vivo at 2.5 mg/kg (HepG2 [33]) of 54.3%. The Activity (Mus musculus [34]) was “Non-toxic”, the IC50 (PC-3) was 0.09 µM and the IC50 (HT-29) was 0.2 µM.
